This series has as its system MS2 coat protein. The series is described as follows: apparent Kd, MS2 coat protein; higher = weaker binding; RNA-MaP array; FMN 200 µM where present. The procedure, abridged: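 The apparent Kd comes from binding curves fitted cluster by cluster, filtered, and summarised as a median. Those curves followed SNAP-549-labelled MS2 coat protein from 0.7 or 1.5 nM, doubling to 3 µM, on Illumina sequencing-chip clusters where stalled E. coli RNA polymerase had transcribed the designs, without and then with constant ligand. The buffer was 100 mM Tris-HCl pH 7.5, 80 mM KCl, 4 mM MgCl2, BSA, DTT, yeast tRNA and Tween-20, and green signal was normalised to red-channel RNA signal and control-cluster median Fmax.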

The mark [1] stands for this setting: designed as: OFF switch for flavin mononucleotide, no ligand.
The mark [2] stands for this setting: ligand present: flavin mononucleotide, designed as: OFF switch for flavin mononucleotide.
Setting [3] is: designed as: ON switch for flavin mononucleotide, no ligand.
[4] abbreviates: ligand present: flavin mononucleotide, designed as: ON switch for flavin mononucleotide.

As a reminder, the apparent Kd is the concentration giving half-maximal binding under the conditions of the assay. As for “UUUCUCUGUGUGAGGAUAUACUUGUUUGGGUUUUUGUAGAAGGCACAUGAGGAUCACCCAUGUAUUUUGUCGUG”, the “apparent Kd” value under setting [1] was found to be 34.4 nM and the “apparent Kd” value under setting [2] turned out to be 55.6 nM.
Take “UGCCGCAACAACACGGCAUCACAUGAGGAUCACCCAUGUUCACAGGAUAUGCGAUAGCCAACGAAGCAGAAGGGUGAUUACUUA”: the “apparent Kd” value reads like this: under setting [3], 31.9 nM; under setting [4], 215 nM.
For “UUACUAUUGGAGAAGGCUCAAUAAUAUAUAAAGGGAGGAUAUCCAACAUGAGGAUCACCCAUGUUUCACCCAUAUGAGGAUCAC”, the “apparent Kd” value runs as follows: under setting [1], 13.1 nM; under setting [2], 12.5 nM.
For “GCGACGAAAGUCGAACGAUGUAGCAGAAGGACAUGAGGAUCACCCAUGUCAGCUGUAACAGCCAUGUAGGAUAUGCUACAUCGG”, in that order: 4.09 nM and 5.27 nM.
In the same order, the values of “UAGAAGUCAGGAUAUGCAUGGCGGGACUUGCGUCGUGGCGUGCAGAAGGGACAUGAGGAUCACCCAUGUAAAGG” are 159 nM and 265 nM.
In the case of “AGAUAUAACUCAGGAUAUCAGCAUGGGUAGAUCACAUGAGGAUCACCCAUGUGCAUGUCCCGGCAUGAGAAGGGAGUAACGCAA”, the “apparent Kd” value is, setting by setting: under setting [3], 43.2 nM; under setting [4], 52.2 nM.
Consider “AGGAAGCAAGGAUAUACGAGGAGAAGGUGGAGAGUUAAAGGACAUGAGGAUCACCCAUGUAGAAGGUGCGAGAA”, for which the “apparent Kd” value came out at 59.7 nM under setting [1] and 76.8 nM under setting [2].
In the same order, the values of “AUGGUGGUAGGAUAUACAACUACUUGAUCGCGUUUCAUGGAACAUGAGGAUCACCCAUGUAGAAGGGCCCGAGG” are 794 nM and 552 nM.
“ACAAUGUUAGGAUAUCUGAGAAUUAGUCUCGACUAGUCGAAGGAGAAGGAACAUGAGGAUCACCCAUGUAGAUC”: the “apparent Kd” value reads like this: under setting [1], 43.4 nM; under setting [2], 275 nM.
In the same order, the values of “AAAAGACAUGAGGAUCACCCAUGUCAGGAUAUCUAUAUUCAAGGGUCGGAGGGAAUACAGAGAAGGGAUGAGGG” are 21.8 nM and 24.8 nM.
In the same order, the values of “AGUCGGAGCAGAGGAUAUUACAUGAGGAUCACCCAUGUGGAAAAACCAAGCUGGAAACAGCAAUGUAAGAAGGCUGCUCCGACA” are 497 nM and 879 nM.
As to “GUAGCUAUCGGAGGAUAUUCAUACCGGAAACGGACAUGAGGAUCACCCAUGUAGCGAAAGCCUUGGGAGAAGGCCGAUAGCUAC”, the “apparent Kd” value stood at 919 nM under setting [3] and 103 nM under setting [4].
On to “AAAUAAGUUGCAGGAUAUUAUUUUUGAUAAAUAUAAGAAGGGCAACAAACCUCACAUGAGGAUCACCCAUGUACCCAUGUAUCU”, for which the “apparent Kd” value is, setting by setting: under setting [1], 65.5 nM; under setting [2], 30 nM.
On to “GUAGCAUGCAGGCAGGAUAUUCAUAUUAAAACAUGAGGAUCACCCAUGUAGGCCGAAAGGCCUUGGGAGAAGGGCCACAUGCUAC”, for which the “apparent Kd” value turned out to be 786 nM under setting [3] and 52.6 nM under setting [4].
For the sequence “AGUCGGAGCAGAGGAUAUACAUGAGGAUCACCCAUGUAAAUGAAUGAAGCCAGGAAACUGGCAAUGUAGAAGGCUGCUCCGACA”, the “apparent Kd” value under setting [1] came out at 18 nM and the “apparent Kd” value under setting [2] came to 52.8 nM.
For the sequence “GCAUGGAAAGUGAGGAUAUACCACUGGAUACAGUGGUAGAAGGCACAUGAGGAUCACCCAUGUUCCUACCAUGC”, the “apparent Kd” value under setting [1] was determined as 16.9 nM and the “apparent Kd” value under setting [2] was 71.3 nM.
Take “ACGGCAGUCGAAGGAUAUGGUUACAUGAGGAUCACCCAUGUCUAGGUUCUUAAAUAGUAUAAUUUCCAGAAGGUCGAAGGCCUA”: the “apparent Kd” value is, setting by setting: under setting [1], 29.4 nM; under setting [2], 35.5 nM.
For “CAAGGGCAUGAGAAGGCAUAAUAUAUAAUACCACAUGUUUACAUGAGGAUCACCCAUGUUACCUAUGAGGAUAUCAUGCCUACA”, in that order: 14.4 nM and 12.9 nM.
In the same order, the values of “UACAUGAGGAUCACCCAUGUUUUGUCGUGUAUGGUAUUUAUCUAGGAUAUCAUUCUAUUUAGUUAUGAGAAGGAGAAUAUUAAU” are 28.1 nM and 27.4 nM.
In the same order, the values of “UUUUUUGUAGUGAGGAUAUCGUUGAGGAUGUGGAUCGAGAAGGCACAUGAGGAUCACCCAUGUUAGAUGUGGUU” are 262 nM and 295 nM.
Consider “GGUAAAUAAAGAGUACUGUUUUGAACAUGAGGAUCACCCAUGUAGGAUAUGCGAGUUUUGAAUUUGCAGAAGGACAUUUUUAGC”, for which the “apparent Kd” value reads like this: under setting [1], 19.6 nM; under setting [2], 20.4 nM.
Regarding “ACAUGAGGAUCACCCAUGUGAAAGAAAUGGCUGACUUUGAGCUAGGAUAUUUGUGCAUAUCAAACGAAGAAGGAGCAUUACUGG”, the “apparent Kd” value is, setting by setting: under setting [1], 22.2 nM; under setting [2], 21 nM.
In the same order, the values of “AAACGUAGAGGAUAUACAUAAGUAUUACGAAAGUAAUACAAACAUGAGGAUCACCCAUGUAGAAGGCUACGAAA” are 25.4 nM and 35.3 nM.
For “GGAUAGGACAGAGGAUAUACGUGCUAGAUAUACUAGCAAAAUUUCCUCACAUGAGGAUCACCCAUGUAGAAGGCUGUCCUAUCG”, in that order: 15.6 nM and 399 nM.
As for “CGAAGUAGCACAGGAUAUCAUACAUGAGGAUCACCCAUGUCAAGAAACAAAUGAGAAGGGUGCAGACGGUGUUGGAGCUGUUGC”, the “apparent Kd” value reads like this: under setting [3], 192 nM; under setting [4], 26.6 nM.
For “AACUAAGUAUUAAUGGUGUCUGACAGAAGGCAAUAGGUUGUGACCGACAUGAGGAUCACCCAUGUUGAGGAUAUGUCUAGCUAC”, the “apparent Kd” value was found to be 44.7 nM under setting [1] and 308 nM under setting [2].
“UGGUACAUCGGAGGAUAUCAUGUAGAUACAUGAGGAUCACCCAUGUCGUACGAGAGUACGGAGAUUGAGAAGGCCGAUGUACCU”: the “apparent Kd” value amounted to 30.7 nM under setting [3] and 16.4 nM under setting [4].
On to “ACAUUUAUAUCAGGAUAUACAAUACAAUGAUUAGUAGAAGGGAUUAUUACAUGAGGAUCACCCAUGUCAUGUGUCAUAAUAACC”, for which the “apparent Kd” value runs as follows: under setting [1], 27.6 nM; under setting [2], 24.1 nM.
For the sequence “CUGGUUGUCGUAGGAUAUGUAGGAUAUUCCUACAUGAGGAUCACCCAUGUUCGCAUGGAAGAAGGACAGAAGGACGAUGACCAU”, the “apparent Kd” value under setting [3] worked out at 1020 nM and the “apparent Kd” value under setting [4] is 9.16 nM.
In the same order, the values of “GUGCUUUGGGAGAAGGCCGAUAGCAAAGCUAUCGGAGGAUAUUCAUACCGGAAACGGACAUGAGGAUCACCCAUGUGGCACAAA” are 1430 nM and 44.5 nM.
For “AUAUAUAUAAAGAAGGUGCCAGCGAGAGCUGCACAUGAGGAUCACCCAUGUUGUCGGUGACGACGCAAGGAUAUUUAUAUAUAU”, in that order: 31.6 nM and 7.28 nM.
Turning to “AUUUUGCUCGCAGGAUAUCAGGAAAUGUUGAUCUUCUGUAUCUCCUACAUGAGGAUCACCCAUGUUGAGAAGGGCGAUGGCAAU”, the “apparent Kd” value under setting [1] amounted to 106 nM and the “apparent Kd” value under setting [2] worked out at 358 nM.
In the same order, the values of “CCGAAUAAGCAGGAUAUCGUAUCGGAAACGAUACGAGAAGGGUUAACAUGAGGAUCACCCAUGUUCCUUAACGG” are 20.3 nM and 24.8 nM.
As to “UUUCCAUAGAUAGGAUAUCAGUUUACAUGAGGAUCACCCAUGUUCUCUUUGGUUAUAAUUAUAUCUGAGAAGGAUCUUGAUGAA”, the “apparent Kd” value runs as follows: under setting [3], 29.6 nM; under setting [4], 26.3 nM.
On to “AAACACGGACAUGAGGAUCACCCAUGUGGCGAAAGCCUUGGGAGAAGGCAGUAUGCAAAGCAUUCUGAGGAUAUUCAUACCGUG”, for which the “apparent Kd” value reads like this: under setting [3], 926 nM; under setting [4], 68.9 nM.
For the sequence “CCGUUUUGAGGAUAUCCACCCUCAUACAUGAGGAUCACCCAUGUUCACCCUUGGGUUCCCGGAGAAGGCAGUUUUC”, the “apparent Kd” value by setting is: under setting [1], 1120 nM; under setting [2], 828 nM.
With “CUUCGACAUGAGGAUCACCCAUGUCAGGAUAUUGUGUAUCGGGUUUUUUACGGAUAGGCAAGAAGGGAUGUGUG”, the “apparent Kd” value is 35.6 nM under setting [1] and 34.2 nM under setting [2].
In the same order, the values of “GGUAGAGAGCAGGAUAUCUUGGGUAAGUAUCGUAGAGAAGGGCUCACAUGAGGAUCACCCAUGUGGUCCUAGAU” are 12.1 nM and 24.8 nM.
On to “UCAGUUCUGCAAGGAUAUCGUCCUAGUUUGGUACGAGAAGGUGCUUUUGUUUUUUCCUUGUGUUGACAUGAGGAUCACCCAUGU”, for which the “apparent Kd” value under setting [1] turned out to be 35.8 nM and the “apparent Kd” value under setting [2] was 46.5 nM.
In the same order, the values of “CACAAGAAAGUCGAAGGUUGAAGUAGAAGGACAAUAACAUGACAUGAGGAUCACCCAUGUGCCAUGUAGGAUAUGCUUUAAUCG” are 8.54 nM and 8.34 nM.
For “CUUUUGUGAGGAUAUCAGUAGUAAUAAAAUAAAAUAACUACUGAGAAGGCACAUGAGGAUCACCCAUGUUCCUC”, in that order: 32 nM and 145 nM.
Take “UAUGAACAUGAGGAUCACCCAUGUGGUAAGAUCACAGGAUAUCACCUCGGACGUGCGAUGUGAGAAGGGUGAUGGU”: the “apparent Kd” value reads like this: under setting [3], 585 nM; under setting [4], 113 nM.
For “CAGCGCUGUUGAGAGGAUAUGCGGUGAUGGACAUGAGGAUCACCCAUGUUAGCGACAGCAUUACGGUAGAAGGCUCCACAGCUGC”, in that order: 22.9 nM and 13.8 nM.
In the case of “UCGCUGCGAGGAUAUACGUGCGCGCGCUCGCGUUCGCGCGUACAUGAGGAUCACCCAUGUAGAAGGCGCGCUGC”, the “apparent Kd” value worked out at 13.5 nM under setting [1] and 13.2 nM under setting [2].
In the same order, the values of “UAUGUUUCGCAGAAGGGAACGGUUUAUAACAAUUCAGGAUAUGCGACAUGAGGAUCACCCAUGUAGCAGUAUAUAGGGUUGAAU” are 7.5 nM and 45.9 nM.
For “AUCAGCUCGUCAGGAUAUACAUCACUGCUUCGGCAGUGUAUUAAGAUCACAUGAGGAUCACCCAUGUAGAAGGGACGAGCUGAU”, in that order: 31.7 nM and 310 nM.
For “GUCGGAAACGACAAUGAUAGGACUGAGGAUAUACGUAAUAUUAUCCAUACAUGAGGAUCACCCAUGUAGAAGGCAGUCCUAUCU”, in that order: 5.85 nM and 6.02 nM.
Regarding “UUAUGCUUUGAGAAGGUACAAACUACAUAUUGCGCACAUGAGGAUCACCCAUGUUGGUGAAUAAGUAAGGAUAUUAGACUGUGC”, the “apparent Kd” value by setting is: under setting [1], 133 nM; under setting [2], 102 nM.

The values are drawn from the EternaBench riboswitch data.
